{"data": "Measured values collected from several papers", "read-out": "cell growth or viability", "note": "Protocols differ between the studies behind these lines."}
{"Compound": "C[C@H](Nc1ccc2c(c1)OCCn1cc(N3C(=O)OC[C@H]3C(F)F)nc1-2)C(N)=O", "cell line": "Detroit 562", "test": "ATP luminescence", "setting": "5 days", "quantity": "EC50", "result": "0.0831 µM"}
{"Compound": "Cc1cc(=O)oc2cc(OCCCCSC#N)ccc12", "cell line": "HeLa", "test": "SRB", "quantity": "GI50", "result": "1.9 µM"}
{"Compound": "CCC(=CCc1c(O)cc2c(c1O)C(=O)CC(c1ccc(O)cc1)O2)CC (stereo in doubt)", "cell line": "HeLa", "test": "MTT", "setting": "6.25 µM, 48 h", "quantity": "inhibition", "result": "9.54%"}
{"Compound": "Cc1nc(Nc2ncc(C(=O)Nc3c(C)cccc3Cl)s2)cc(N2CC[C@H](O)C2)n1", "cell line": "P3HR-1", "test": "ATP luminescence", "setting": "10 µM, 72 h", "quantity": "inhibition", "result": "51%"}
{"Compound": "CCC(=CCc1c(O)cc2c(c1O)C(=O)C[C@@H](c1ccccc1O)O2)CC", "cell line": "HeLa", "test": "MTT", "setting": "15 µM, 48 h", "quantity": "inhibition", "result": "0.607%"}
{"Compound": "CCOc1ccc(C(=O)CC(SCc2ccc(Cl)cc2)C(=O)OC)cc1 (centres unmarked)", "cell line": "SK-MEL-2", "test": "MTT", "setting": "48 h", "quantity": "EC50", "result": "23 µM"}
{"Compound": "C=C(NC(=O)C(=C)NC(=O)c1csc(C2=N[C@@H]3c4csc(n4)[C@H]4NC(=O)c5csc(n5)[C@H]([C@](C)(O)[C@@H](C)O)NC(=O)[C@H]5CSC(=N5)/C(=C/C)NC(=O)[C@H]([C@@H](C)O)NC(=O)c5csc(n5)[C@]3(CC2)NC(=O)[C@H](C)NC(=O)C(=C)NC(=O)[C@H](C)NC(=O)[C@H]([C@@H](C)CC)N[C@@H]2C=Cc3c([C@H](C)O)cc(nc3[C@H]2O)C(=O)O[C@@H]4C)n1)C(N)=O", "cell line": "NCI-H1792", "quantity": "EC50", "result": "3.2 µM"}
{"Compound": "[NH2][Pt]([NH2])([Cl])[Cl]", "cell line": "HeLa", "test": "SRB", "quantity": "GI50", "result": "1.9 µM"}
{"Compound": "CCOc1ccc(-c2cc(C(=O)O)c(-c3ccc(Cl)cc3)o2)cc1", "cell line": "SK-MEL-2", "test": "MTT", "setting": "48 h", "quantity": "EC50", "result": "72 µM"}
{"Compound": "N#CSCCCCOc1ccc2c(-c3ccccc3)cc(=O)oc2c1", "cell line": "HeLa", "test": "SRB", "quantity": "GI50", "result": "25 µM"}
{"Compound": "CCOC(=O)c1cc(-c2ccc(OCC)cc2)oc1-c1ccc(Cl)cc1", "cell line": "U2OS", "test": "MTT", "setting": "48 h", "quantity": "EC50", "result": "190 µM"}
